Assay results published in ChEMBL document CHEMBL4513216, “Probing the Open Global Health Chemical Diversity Library for Multistage-Active Starting Points for Next-Generation Antimalarials” (ACS Infect Dis, 2020).

Experiment: Toxicity liver stage against HepG2, at 10uM
Assay type: cell-based
Parameters: test concentration 10 uM, cell line HepG2-A16-CD81EGFP
Settings: human, HepG2-A16-CD81EGFP cells; read-out: INHIBITION
Summary of the method: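 Uninfected HepG2-A16-CD81EGFP cells, 3 × 10^3 per well, 1536-well, plated on prespotted compound at 10 μM final, parasite-free screening media added to match infected plates; puromycin 10 μM positive, DMSO 0.5% negative; run in parallel with 48 h PbLuc assay at 37 °C, 5% CO2; viability by CellTiter-Glo luminescence, normalized to controls.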

| SMILES | cytotoxicity at 10 µM |
| --- | --- |
| CC[C@H]1CN(C(=O)c2cccnc2)CC[C@H]1CC(=O)NCCOC | 5.26% |
| c1cc(-c2noc([C@@H]3Cc4nc[nH]c4CN3)n2)ccn1 | -0.873% |
| Cc1nc(N2CCOCC2)nc(C)c1NS(=O)(=O)c1ccccc1 | -1.44% |
| COc1ncc(NS(=O)(=O)c2ccc(F)c(F)c2)c(OC)n1 | -7.76% |
| CCS(=O)(=O)N1Cc2ncn(CC3CC3)c2C(COC)C1 (stereo unspecified) | 8.83% |
| COCC1CN(C(=O)c2ccccn2)Cc2nccn2C1 (stereo unspecified) | 8.62% |
| CC(C)NC(=O)C(C)NC(=O)N1CCN(c2ccc(Cl)cc2)CC1 (stereo unspecified) | -3.6% |
| O=C(O)Cn1nc(C2CC2)c2c(-c3cccs3)ccnc21 | -11.6% |
| COc1ccc(CC(=O)N2CCN(Cc3ccco3)C[C@@H]2C)cc1OC | 3.88% |
| CC(=O)N1CCC1c1cc(NC2CCOCC2)nc(C)n1 (stereo unspecified) | 1.79% |
| Cc1cc(C)nc(Nc2cc(C)nc(C3CCN(C(C)C)C3)n2)n1 (stereo unspecified) | 3.06% |
| COCc1nnc(-c2cccc(C(=O)OC(C)C)c2)o1 | -21.8% |
| Cc1cc(C)nc(NC2CCC(=O)N(C)C2)n1 (stereo unspecified) | -4.83% |
| CC(NC(=O)NCC(F)(F)F)c1nncn1C (stereo unspecified) | -1.63% |
| COCc1noc(C2(c3ccc(F)cc3)CC2)n1 | -2.93% |
| Cn1c(N)nnc1SCc1ccc(Cl)cc1Br | 1.48% |
| CC1CCCN(C(=O)c2csc(S(N)(=O)=O)c2)CC1 (stereo unspecified) | 1.52% |
| CC(=O)N1CCC(n2nccc2-c2cnc(N(C)CCO)nc2)CC1 | 5.47% |
| CCN(Cc1cc(F)c(OC)c(Cl)c1)Cc1nc(COC)no1 | 3.98% |
| Cc1cc2occ(CC(=O)N3CCC(O)(CN(C)C)C3)c2cc1Cl (stereo unspecified) | -6.55% |
| CCCc1nnc(N2CCN(c3cccc(OC)c3)C(=O)C2)o1 | 9.52% |
| Cc1cc(C(=O)N2CCc3c(ncnc3N3CCOCC3)C2)[nH]n1 | -5.92% |
| N#Cc1c(N)nc2c(c1-c1c[nH]nc1C1CCCCC1)COCC2 | 6.75% |

| SMILES | cytotoxicity at 10 µM |
| --- | --- |
| COc1cc(N2CCC(c3nccn3Cc3ccccc3)CC2)ncn1 | 5.44% |
| C=C(C)COc1ccccc1NC(=O)N1CCOCC(CO)C1 (stereo unspecified) | -1.57% |
| Cc1cc(N2CCCC(O)(CN(C)C)C2)c2cc3c(cc2n1)OCO3 (stereo unspecified) | 0.935% |
| Cc1cc2[nH]c(=O)oc2cc1S(=O)(=O)N1CCCC(N(C)C)CC1 (stereo unspecified) | 0.74% |
| Cc1cc2c(c(-c3c[nH]c(C)n3)c1)OC(CN)C2 (stereo unspecified) | 4.24% |
| COCCC1CCN([C@@H]2c3ccccc3C3(CCNCC3)[C@H]2O)CC1 | 1.35% |
| CCOc1cccc(C2CC(=O)NCc3nc(N(C)C)sc32)c1 (stereo unspecified) | -10.9% |
| O=C(O)Cc1nc2nccc(-c3ccc(F)cc3)n2n1 | -1.53% |
| NS(=O)(=O)Cc1ccc(CNc2cncc(-n3cccn3)n2)cc1 | 6.1% |
| CC(OCC1CC1)C(=O)N1CCCN(Cc2cscn2)CC1 (stereo unspecified) | -5.16% |
| c1ccc(-c2cc(CN3CCCC(Cn4cncn4)C3)on2)cc1 (stereo unspecified) | -15.9% |
| CCC(C)C(=O)NCc1cccc(N2CCCCC2=O)c1 (stereo unspecified) | -6.93% |
| Cc1nc(CC(=O)N2CCC(Nc3cccnn3)CC2)cs1 | -9.45% |
| CCc1csc(C2CCCN(C(=O)c3ccc(OC)nn3)C2)n1 (stereo unspecified) | -8.8% |
| OCCN1CCN(Cc2coc(-c3ccc(Cl)cc3)n2)CC1 | -13.6% |
| CN1CCOC(CN(C(=O)Cc2ccccc2F)c2nccs2)C1 (stereo unspecified) | -11.7% |
| CCC(CC)C(O)CNC(=O)Nc1cc(C)nn1C (stereo unspecified) | -11% |
| Cn1nc(CN2CCCC2)c2c1CN(CC1CC1)CC2 | -3.27% |
| Cc1cccc(CN2C[C@H](NS(C)(=O)=O)[C@@H]3OCCC[C@@H]32)n1 | -0.179% |
| CN(C)C(=O)N1CCC2(CCCN(c3ncccn3)C2)C1 (stereo unspecified) | 4.82% |
| c1csc(CN2CCOCC3(CCN(C4CCOCC4)C3)C2)c1 (stereo unspecified) | -0.608% |
| N#CC1Sc2nnc(-c3ccccc3F)n2N=C1N (stereo unspecified) | -0.634% |
| CC(=O)Nc1c(C)noc1C=Cc1ccc(C)c(S(=O)(=O)NC2CC2)c1 | 0.905% |
